Experimental data published in ChEMBL document CHEMBL1671759, “Thr202Ala in thyA is a marker for the Latin American Mediterranean lineage of the Mycobacterium tuberculosis complex rather than para-aminosalicylic acid resistance” (2010).
The source made the active and inactive calls.

Assays:
[1] = test system: Mycobacterium tuberculosis; test: Antimicrobial activity against Mycobacterium tuberculosis LAM 8885/05 harboring thyA Thr202Ala single nucleotide polymorphism grown in 7H9 broth assessed as decrease in bacterial growth at 0.125 to 2 ug/ml by spectrophotometry; format: functional, organism-based
Outline: (§1)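 PAS growth curves in 7H9 broth with OADC (10%) and Tween 80 (0.05%), 37°C, rolling device. PAS was added at OD600 0.1 to 0, 0.13, 0.25, 0.5, 1.0 and 2.0 mg/liter. OD600 was read daily for 9 consecutive days, in triplicate. Curves are means of three independent experiments.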

[2] = test system: Mycobacterium tuberculosis; test: Antimicrobial activity against Mycobacterium tuberculosis H37Rv 9679/00 harboring thyA Thr202Ala single nucleotide polymorphism grown in Lowenstein-Jensen medium; format: functional
Outline: (§2)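 PAS MIC by conventional susceptibility testing on Löwenstein-Jensen medium at 0.063, 0.13, 0.25, 0.5 and 1.0 mg/liter PAS. Strains were drawn from the reference collection and cultivated at the Borstel Supranational Reference Laboratory.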

[3] = test system: Mycobacterium tuberculosis; test: Antimicrobial activity against Mycobacterium tuberculosis LAM 7968/03 harboring thyA Thr202Ala single nucleotide polymorphism grown in Lowenstein-Jensen medium; format: functional; outline: as §2
[4] = test system: Mycobacterium tuberculosis; test: Antimicrobial activity against Mycobacterium tuberculosis Haarlem 9532/03 harboring thyA Thr202Ala single nucleotide polymorphism grown in Lowenstein-Jensen medium; format: functional; outline: as §2
[5] = test system: Mycobacterium tuberculosis; test: Antimicrobial activity against Mycobacterium tuberculosis H37Rv 9679/00 harboring thyA Thr202Ala single nucleotide polymorphism grown in 7H9 broth assessed as decrease in bacterial growth at 0.125 to 2 ug/ml by spectrophotometry; format: functional, organism-based; outline: as §1
[6] = test system: Mycobacterium tuberculosis; test: Antimicrobial activity against Mycobacterium tuberculosis Beijing 1934/03 harboring thyA Thr202Ala single nucleotide polymorphism grown in Lowenstein-Jensen medium; format: functional; outline: as §2
[7] = test system: Mycobacterium tuberculosis; test: Antimicrobial activity against Mycobacterium tuberculosis LAM 8885/05 harboring thyA Thr202Ala single nucleotide polymorphism grown in Lowenstein-Jensen medium; format: functional; outline: as §2
[8] = test system: Mycobacterium tuberculosis; test: Antimicrobial activity against Mycobacterium tuberculosis LAM 7968/03 harboring thyA Thr202Ala single nucleotide polymorphism grown in 7H9 broth assessed as decrease in bacterial growth at 0.125 to 2 ug/ml by spectrophotometry; format: functional, organism-based; outline: as §1
[9] = test system: Mycobacterium tuberculosis; test: Antimicrobial activity against Mycobacterium tuberculosis Beijing 1934/03 harboring thyA Thr202Ala single nucleotide polymorphism grown in 7H9 broth assessed as decrease in bacterial growth at 0.125 to 2 ug/ml by spectrophotometry; format: functional, organism-based; outline: as §1
[10] = test system: Mycobacterium tuberculosis; test: Antimicrobial activity against Mycobacterium tuberculosis Haarlem 9532/03 harboring thyA Thr202Ala single nucleotide polymorphism grown in 7H9 broth assessed as decrease in bacterial growth at 0.125 to 2 ug/ml by spectrophotometry; format: functional, organism-based; outline: as §1

Nc1ccc(C(=O)O)c(O)c1 [AMINOSALICYLIC ACID]
active: Activity [1] | Activity [5] | Activity [8] | Activity [9] | Activity [10]
0.5 ng/mL: MIC [2] | MIC [3] | MIC [4] | MIC [6] | MIC [7]
